Reference: ChEMBL document CHEMBL5252639, “Exploration of cytotoxic potential and tubulin polymerization inhibition activity of cis-stilbene-1,2,3-triazole congeners” (RSC Med Chem, 2023)

Experiments:
BT-474 = test: Cytotoxicity against human BT-474 cells assessed as inhibition of cell growth measured for 24 hrs by MTT assay; format: functional, cell-based; settings: BT-474, 24 h
How it was run: (§1)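 Cells were kept at 37 °C with 5% CO2 in suitable medium with 10% FBS and 1% antibiotic-antimycotic, and passaged at 80-90% confluency using 0.25% trypsin/1 mM EDTA. They were seeded at 1×10^3–4×10^3 cells/well and attached overnight. Compounds came from 10 mM DMSO stocks diluted in medium and were applied for 24 h. MTT (0.5 mg/mL) was added for 4 h at 37 °C, formazan was dissolved in DMSO, and absorbance was read at 570 nm.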

HCT-116 [1] = test: Cytotoxicity against human HCT-116 cells assessed as inhibition of cell growth measured for 24 hrs by MTT assay; format: functional, cell-based; settings: HCT-116, 24 h; how it was run: as §1
A549 = test: Cytotoxicity against human A549 cells assessed as inhibition of cell growth measured for 24 hrs by MTT assay; format: functional, cell-based; settings: A549, 24 h; how it was run: as §1
B16-F10 = test: Cytotoxicity against mouse B16-F10 cells assessed as inhibition of cell growth measured for 24 hrs by MTT assay; format: functional, cell-based; settings: B16-F10, 24 h; how it was run: as §1
HCT-116 [2] = test: Induction of apoptosis in human HCT-116 cells assessed as viable cells at 0.55 uM measured after 24 hrs by Annexin V-FITC/propidium iodide staining based flow cytometry (reference value: 99.71%); format: functional; settings: read-out: Activity
HCT-116 [3] = test: Induction of morphological change in human HCT-116 cells assessed as change in cell shape incubated for 24 hrs by phase contrast microscopic analysis; format: functional, cell-based; settings: dose 1.62-6.5 µM
How it was run: (§2)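 HCT-116 plated at 1 × 10^6 cells/mL in RPMI + 10% FBS and allowed to adhere 24 h at 37 °C, 5% CO2. […] After 24 h, morphology imaged by phase-contrast microscopy at 20X.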

HCT-116 [4] = test: Induction of cell cycle arrest in human HCT-116 cells assessed as accumulation of cells at G0/G1 phase at 0.55 uM […] by PI staining based flow cytometry analysis relative to control (reference value: 70.34%); format: functional
HCT-116 [5] = test: Induction of apoptosis in human HCT-116 cells assessed as early apoptotic cells at 0.55 uM measured after 24 hrs by Annexin V-FITC/propidium iodide staining based flow cytometry (reference value: 0.28%); format: functional
HCT-116 [6] = test: Induction of morphological change in human HCT-116 cells assessed as cell detachment incubated for 24 hrs by phase contrast microscopic analysis; format: functional, cell-based; how it was run: as §2
HCT-116 [7] = test: Induction of cell cycle arrest in human HCT-116 cells assessed as accumulation of cells at S phase at 0.55 uM measured after 24 hrs by PI staining based flow cytometry analysis relative to control (reference value: 5.55%)
HCT-116 [8] = test: Induction of apoptosis in human HCT-116 cells assessed as late apoptotic cells at 0.55 uM measured after 24 hrs by Annexin V-FITC/propidium iodide staining based flow cytometry (reference value: 0.00%); format: functional
HCT-116 [9] = test: Induction of apoptosis in human HCT-116 cells assessed as necrotic cells at 0.55 uM measured after 24 hrs by Annexin V-FITC/propidium iodide staining based flow cytometry (reference value: 0.00%); format: functional
HCT-116 [10] = test: Induction of cell cycle arrest in human HCT-116 cells assessed as accumulation of cells at G2/M phase at 0.55 uM measured after 24 hrs by PI staining based flow cytometry analysis relative to control (reference value: 15.61%)
HCT-116 [11] = test: Induction of morphological change in human HCT-116 cells assessed as cell rounding incubated for 24 hrs by phase contrast microscopic analysis; format: functional, cell-based; settings: dose 1.62-6.5 µM; how it was run: as §2
HCT-116 [12] = test: Induction of apoptosis in human HCT-116 cells assessed as horseshoe shaped nuclei measured for 24 hrs by DAPI staining based microscopic analysis; format: functional, cell-based; settings: dose 1.62-6.5 µM
How it was run: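 Then PBS wash, 4% paraformaldehyde fixation 30 min, 0.1% Triton X permeabilisation 15 min, 1 µM DAPI 15 min, PBS wash. Imaged by fluorescence microscopy (ex 350/em 460 nm), 20X.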

Tubulin (Homo sapiens) = Tubulin (Homo sapiens) (UniProt P68371+Q9H4B7+P0DPH7+P68366+Q13509+Q71U36+P04350+Q3ZCM7+P07437+P68363+Q9BQE3+Q6PEY2+Q13885+Q9BVA1+Q9BUF5); test: Inhibition of tubulin polymerization in human HCT-116 cells at 3 uM measured after 1 hr relative to control; format: cell-based

SMILES | IC50 (BT-474) | IC50 (HCT-116 [1]) | IC50 (A549) | IC50 (B16-F10) | other results
COc1ccc(/C=C(/C(=O)OCc2cn(Cc3ccccc3F)nn2)c2ccc(OC)c(OC)c2)cc1OC | 26.2 µM | 22.1 µM | 29.2 µM | 17.4 µM | –
COc1ccc(/C=C(/C(=O)OCc2cn(CC(=O)c3ccc(Br)cc3)nn2)c2ccc(OC)c(OC)c2)cc1OC | > 50 µM | 35.8 µM | 42.9 µM | > 50 µM | –
COc1ccc(C(=O)Cn2cc(COC(=O)/C(=C/c3ccc(OC)c(OC)c3)c3ccc4c(c3)OCO4)nn2)cc1 | > 50 µM | > 50 µM | 31.3 µM | 37.7 µM | –
COc1ccc(/C=C(/C(=O)OCc2cn(Cc3cccc(Cl)c3)nn2)c2ccc(OC)c(OC)c2)cc1OC | > 50 µM | 21.2 µM | > 50 µM | 22.8 µM | –
COc1ccc(/C=C(/C(=O)OCc2cn(CC(=O)c3ccc(C)cc3)nn2)c2ccc(OC)c(OC)c2)cc1OC | 40.7 µM | 33.4 µM | 41.7 µM | > 50 µM | –
COc1ccc(/C=C(/C(=O)OCc2cn(Cc3ccc(Br)cc3)nn2)c2ccc(OC)c(OC)c2)cc1OC | 20.7 µM | 25.3 µM | 15.2 µM | 1.53 µM | –
COc1ccc(/C=C(/C(=O)OCc2cn(CC(=O)c3ccc(Cl)cc3)nn2)c2ccc3c(c2)OCO3)cc1OC | > 50 µM | > 50 µM | 37.3 µM | 28.9 µM | –
COc1ccc(/C=C(/C(=O)OCc2cn(Cc3ccccc3[N+](=O)[O-])nn2)c2ccc(OC)c(OC)c2)cc1OC | 40.8 µM | 38.1 µM | 41 µM | 39.5 µM | –
COc1ccc(/C=C(/C(=O)OCc2cn(Cc3ccccc3)nn2)c2ccc(OC)c(OC)c2)cc1OC | 14.9 µM | 20.2 µM | 32.7 µM | 16.1 µM | –
COc1ccc(/C=C(/C(=O)OCc2cn(CC(=O)c3ccc(Cl)cc3)nn2)c2ccc(OC)c(OC)c2)cc1OC | > 50 µM | 31.9 µM | 38.6 µM | > 50 µM | –
COc1ccc(C(=O)Cn2cc(COC(=O)/C(=C/c3ccc(OC)c(OC)c3)c3ccc(OC)c(OC)c3)nn2)cc1 | 47.5 µM | 18 µM | 41.9 µM | 14.1 µM | –
COc1ccc(/C=C(/C(=O)OCc2cn(Cc3ccc(F)cc3)nn2)c2ccc(OC)c(OC)c2)cc1OC | 17.1 µM | 21.6 µM | 28.9 µM | 2.37 µM | –
COc1ccc(/C=C(/C(=O)OCc2cn(Cc3cc(C)ccc3C)nn2)c2ccc(OC)c(OC)c2)cc1OC | 20.1 µM | 49.9 µM | > 50 µM | 40.8 µM | –
COc1ccc(/C=C(/C(=O)OCc2cn(CC(=O)c3ccc(Cl)c(Cl)c3)nn2)c2ccc(OC)c(OC)c2)cc1OC | 47.5 µM | 26.5 µM | 37 µM | 29.6 µM | –
COc1ccc(/C=C(/C(=O)OCc2cn(Cc3ccc([N+](=O)[O-])cc3)nn2)c2ccc(OC)c(OC)c2)cc1OC | 28.4 µM | 35 µM | 36.8 µM | 17.5 µM | –
COc1ccc(/C=C(/C(=O)OCc2cn(CC(=O)c3ccc(Cl)c(Cl)c3)nn2)c2ccc3c(c2)OCO3)cc1OC | > 50 µM | > 50 µM | 25.5 µM | 41.6 µM | –
COc1ccc(/C=C(/C(=O)OCc2cn(CC(=O)c3ccccc3)nn2)c2ccc(OC)c(OC)c2)cc1OC | 16.2 µM | 23.5 µM | 38.2 µM | 40.2 µM | –
COc1cc2c(c(OC)c1OC)-c1ccc(OC)c(=O)cc1[C@@H](NC(C)=O)CC2 [COLCHICINE] | 12.5 µM | 0.55 µM | 0.89 µM | – | viability at 0.55 µM (HCT-116 [2]): 31.1%; Activity (HCT-116 [3]): Dose-Dependent Effect; Activity (HCT-116 [4]): 54.45%; Activity (HCT-116 [5]): 10.32%; Activity (HCT-116 [6]): Dose-Dependent Effect; Activity (HCT-116 [7]): 6.61%; Activity (HCT-116 [8]): 61.81%; Activity (HCT-116 [9]): 6.78%; Activity (HCT-116 [10]): 40.57%; Activity (HCT-116 [11]): Dose-Dependent Effect; Activity (HCT-116 [12]): Dose-Dependent Effect
CC(=O)O[C@H]1C(=O)[C@@]2(C)[C@H]([C@H](OC(=O)c3ccccc3)[C@]3(O)C[C@H](OC(=O)[C@H](O)[C@@H](NC(=O)c4ccccc4)c4ccccc4)C(C)=C1C3(C)C)[C@]1(OC(C)=O)CO[C@@H]1C[C@@H]2O | – | – | – | – | inhibition (Tubulin (Homo sapiens)): 49.5%
COc1ccc(/C=C(/C(=O)OCc2cn(CC(=O)c3ccccc3)nn2)c2ccc3c(c2)OCO3)cc1OC | > 50 µM | > 50 µM | 30.8 µM | 30.9 µM | –
COc1ccc(/C=C(/C(=O)OCc2cn(Cc3ccc(C)cc3)nn2)c2ccc(OC)c(OC)c2)cc1OC | 12.4 µM | 21.1 µM | 12.4 µM | 1.73 µM | –
